Assay: Toxicity liver stage against HepG2, at 10uM
Assay type: cell-based
Parameters: test concentration 10 uM, cell line HepG2-A16-CD81EGFP
Conditions: human, HepG2-A16-CD81EGFP cells; read-out: INHIBITION
Outline: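 Uninfected HepG2-A16-CD81EGFP cells, 3 × 10^3 per well, 1536-well, plated on prespotted compound at 10 μM final, parasite-free screening media added to match infected plates; puromycin 10 μM positive, DMSO 0.5% negative; run in parallel with 48 h PbLuc assay at 37 °C, 5% CO2; viability by CellTiter-Glo luminescence, normalized to controls.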

| SMILES | cytotoxicity at 10 µM [%] |
| --- | --- |
| CSc1ccc(C(=O)C2CCCN(C(=O)Cn3cnnn3)C2)cc1 (configuration not stated) | -1.57 |
| CC(=O)NC[C@H]1OC[C@@H](NC2CCC(F)(F)CC2)[C@@H]1O | -8.57 |
| O=c1c(NCCOCCO)c(N2CCN(c3ccccc3)CC2)c1=O | -5.64 |
| Cn1ccc2c(NC(=O)Cn3ncc4c(c3=O)CCCCC4)cccc21 | 3.89 |
| CC(C)C1SCC(=O)Nc2c1cnn2-c1ccc(Cl)cc1F (configuration not stated) | 17.2 |
| O=C1CCC(c2ccc(Cl)cc2)=NN1CN1CCSCC1 | 34.4 |
| Cc1cnc2n(c1=O)C(CC(=O)NCc1cccs1)CS2 (configuration not stated) | 4.68 |
| COc1ccc(S(=O)(=O)NCC(O)c2sccc2C)cc1C (configuration not stated) | 1.69 |
| CCS(=O)(=O)N1CCC(c2nnc(C(F)(F)F)o2)CC1 | -11 |
| O=C(NCCn1nc(-n2cncn2)ccc1=O)c1ccsc1 | 1.99 |
| Cc1cc(S(=O)(=O)N2CCC(S(C)(=O)=O)C2)ccc1F (configuration not stated) | 0.246 |
| COC(=O)c1ccc(C(=O)NCc2nn(C)c3c2COCC3)cc1 | 7.91 |
| CC(C)NC(=O)N1CC[C@@H]2[C@@H]1CC(=O)N2Cc1cccnc1 | 4.67 |
| CC[C@H]1N(Cc2ccc(OC)cc2)CCC[C@]12CCC(=O)N2C | -5.6 |
| O=C(CC1CC1)N1CCCC2(CCC(=O)N2CC2CC2)CC1 (configuration not stated) | 0.964 |
| Cc1nc(CN2CCC3(CC2)NC(=O)CC3c2cccnc2)cs1 (configuration not stated) | -2.27 |
| O=c1[nH]nc2c(S(=O)(=O)N3CCCC3)cccn12 | -4.52 |
| CCc1c(C(=O)O)nnn1-c1cccc(C)c1C | -16.1 |
| CCCN(CCC)c1ncc(S(=O)(=O)c2cccc(C)c2)c(N)n1 | 11 |
| COc1cccc(-c2nc(C)c(C(=O)NC(CO)CCSC)s2)c1 (configuration not stated) | -7.71 |
| CC(=O)N1CCN(C(=O)c2cc(-n3cnnn3)ccc2Cl)CC1 | 8.32 |
| c1ccc(OCC2CC3(CCN(Cc4ccncc4)CC3)CO2)nc1 (configuration not stated) | -12.5 |
| Cc1c(CN2CCOCC2)c(O)n(CCc2ccccc2)c(=O)c1C#N | 4.1 |

| SMILES | cytotoxicity at 10 µM [%] |
| --- | --- |
| CCOCCCNC(=O)c1cc(OC)c2ccoc2c1 | 6.51 |
| CSCc1cccc(S(=O)(=O)N2CCSCC2)c1 | 14.3 |
| CC1(C(=O)NCCCOc2ccccc2F)CC(=O)N2C=CC=CC2=N1 (configuration not stated) | 2.28 |
| Oc1cc(CC2COCCN(CC3(O)CCOCC3)C2)ncn1 (configuration not stated) | 8.08 |
| OCCN1CCCCC1c1cc[nH]n1 (configuration not stated) | -1.71 |
| CC1CCc2n[nH]c(C(=O)NCCCc3ccco3)c2C1 (configuration not stated) | -23.2 |
| Cc1cnc(C2(C)CCN(Cc3csc(C)n3)CC2)s1 | -16.1 |
| COCC(=O)N1CC(c2ccnc(Nc3ccc(C)cn3)n2)C1 | -30.9 |
| CCC(=O)N1CCC(Cc2ccccc2-c2ccncc2)(C(=O)NC)C1 (configuration not stated) | -16 |
| Cc1nc(Nc2nnc(C)s2)cc(C2CCCN2S(C)(=O)=O)n1 (configuration not stated) | -11.9 |
| Cc1ncncc1C(=O)N1CCC(O)(CN(C)Cc2ccc(F)cc2)C1 (configuration not stated) | -7.16 |
| c1cnc2[nH]c(C3CCNCC3)c(CN3CCOCC3)c2c1 | 1.82 |
| CCn1cc(CN2CCC(O)(Cn3nc(C)ccc3=O)CC2)cn1 | -22.3 |
| OC1(CNc2ccc(F)cc2)CCNCC1 | 2.4 |
| CNC(=O)CNC(=O)Nc1ccc(Br)c(F)c1 | 5.44 |
| CC(C)n1nnnc1-c1ccc(NC(=O)C(C)(C)C#N)cc1F | -7.36 |
| N#CCCN(C(=O)COC1CCCC1)C1CC1 | -4.14 |
| CN(CCc1ccccn1)C(=O)Cn1cc(-c2ccccc2)nn1 | 0.788 |
| Cc1nc(C)c(C(=O)Nc2ccc(-c3nnc(N(C)C)o3)cc2)o1 | 1.87 |
| COc1ccc(F)cc1C(=O)N1CCn2c(nnc2C(F)(F)F)C1 | -7.61 |
| O=C(c1cc(C2CC2)[nH]n1)N1CCN(c2nccs2)CC1 | 1.39 |
| O=C1CN(C(=O)c2cc(Cl)ccc2F)c2ccncc2N1 | 5.92 |
| COC(=O)CNC(=O)C(C(C)C)n1cnc2cc(F)c(F)cc21 (configuration not stated) | 2.76 |

| SMILES | cytotoxicity at 10 µM [%] |
| --- | --- |
| CC(C)c1nc(C2CCCN(C(=O)CN3CCCNC3=O)C2)no1 (configuration not stated) | -4.1 |
| CCc1nc2c(s1)C(N(C)C(C)=O)CCC2 (configuration not stated) | -11.6 |
| O=c1[nH]c(CCN2CCN(CC(F)(F)F)CC2)nc2ccccc12 | 4.44 |
| CC(CNC(=O)N1CCN(c2ncccn2)CC1)Cc1cccs1 (configuration not stated) | -7.9 |
| CC(=O)N1CCCN(C(C)C(=O)Nc2ccnn2C(C)C)CC1 (configuration not stated) | -6.22 |
| CC(C)N(C)S(=O)(=O)N1CCCC1CC(=O)c1cccs1 (configuration not stated) | 5.17 |
| Cn1nccc1CNS(=O)(=O)c1cc(F)ccc1Br | 11.8 |
| Cc1cn2c(n1)CCC(NC(=O)CCOc1cccc(F)c1)C2 (configuration not stated) | -3.42 |
| NC(=O)NC(=O)CCN(Cc1ccccc1)CC1CCOCC1 | -1.86 |
| O=C(NCCNc1ncccn1)N1CCCC1c1ccc(F)cc1 (configuration not stated) | 0.932 |
| CCN(CC)C(CNC(=O)c1ccc(S(=O)(=O)NC)cc1)c1ccco1 (configuration not stated) | -13.5 |
| CN1CCCN(C(=O)c2cnsn2)c2cc(Cl)ccc21 | -7.34 |
| O=C(c1cccc(Cl)c1Cl)N1CCN(CC(O)Cn2cccn2)CC1 (configuration not stated) | -14.3 |
| CS(=O)(=O)CCSc1n[nH]c(-c2ccc3c(c2)CCC3)n1 | -2.14 |
| Cn1nc(C(=O)N(CC(F)(F)F)c2cccc(Cl)c2)ccc1=O | 7.48 |
| CCNC(=O)CN1CCSC2(CCCCC2)C1 | -2.64 |
| O=C1C(Sc2nnnn2C2CC2)CCN1c1ccccc1F (configuration not stated) | 4.05 |
| CC(C)Cc1nc(CS(=O)(=O)c2ccccc2)no1 | 9.52 |
| CCc1ccc(C(=O)NC(C)c2ccc(S(C)(=O)=O)c(F)c2)o1 (configuration not stated) | 17.2 |
| CC(CN1CCOCC1)OC(=O)c1cccc2cn[nH]c12 (configuration not stated) | -1.08 |
| CC(C)CSCCCNC(=O)C1CCOCC1 | -3.65 |
| Cc1sc(CN)nc1-c1ccccc1 | -2.85 |
| O=C(C1CCCN(CCc2ccc3c(c2)CCO3)C1)N1CCCC1 (configuration not stated) | -19.8 |

| SMILES | cytotoxicity at 10 µM [%] |
| --- | --- |
| Cc1ccc2nc(C)c(C)c(C(=O)N3CCS(=O)(=O)CC3)c2c1 | 3.24 |
| CN(CCO)Cc1nnc(C2CCN(CC(C)(C)C)CC2)n1C | 1.89 |
| COc1cccc([C@@H](C)n2ccnc2-c2cc3n(n2)CCNC3)c1 | 3.09 |
| O=C(NC1CCCNC1=O)c1ccc2nc(-c3ccc(F)cc3)cn2c1 (configuration not stated) | 8.8 |
| CCN(Cc1cnn(C)c1)C[C@H]1CC[C@@H](Cc2ccc(C#N)cc2)O1 | 5.78 |
| Cc1nn2c(NCC(N)=O)cc(-c3ccccc3)nc2c1C | -10.5 |
| O=C(CCCOCc1ccccc1)N1CCCC(c2ncc[nH]2)C1 (configuration not stated) | 8.54 |
| Cc1ccc(N2C[C@H](O)[C@@H](N3CCN(c4ccccn4)CC3)C2)nn1 | -0.442 |
| COc1ccc(-n2c(COC(C)C)n[nH]c2=O)cc1 | 3.45 |
| O=C(c1ccc(=O)[nH]c1)N1CCCC1c1nc2cc(F)ccc2[nH]1 (configuration not stated) | 14.3 |
| CN(C)c1nc2c(c(=O)[nH]1)CCN(C(=O)C1CCCO1)C2 (configuration not stated) | -43.3 |
| COc1cc(NCC(c2ccccn2)N2CCOCC2)ncn1 (configuration not stated) | -49.1 |
| Cc1cc2nc(C(C)C)cc(N3CCN(S(N)(=O)=O)CC3)n2n1 | -11.3 |
| O=C(NC1CCCC1)N1C[C@H]2CN(c3ccccn3)C[C@@]2(C(=O)O)C1 | 6.12 |
| CCCc1ccc(CN2C[C@H]3C(=O)N(CC4CC4)C[C@@]3(C(=O)O)C2)o1 | -3.86 |
| COc1ccccc1N1CCN(C(=O)CCn2ccnc2C)CC1(C)C | -26.7 |
| CC(O)CN1CCc2onc(C(c3ccccc3)c3ccccc3)c2C1 (configuration not stated) | -1.49 |
| Cc1cc(C)n(NC(=O)c2cccc3c2OCC3)c(=O)c1 | 1.91 |
| CCc1noc(C)c1-c1nc(Cc2cccs2)nn1C1CCN(C)CC1 | -17.3 |
| Cc1nc(C)n(C2CCCN(C(=O)c3ccc(F)c(F)c3)C2)n1 (configuration not stated) | -11.9 |
| Cc1ncsc1C(=O)N(Cc1cccs1)C1CC1 | -6.13 |
| CC(C)N1CC(C(=O)NCc2cccnc2-n2cccn2)CC1=O (configuration not stated) | -10.8 |
| Cc1cnn(CC2CCCN2Cc2c(C)noc2C)c1 (configuration not stated) | -15.8 |

| SMILES | cytotoxicity at 10 µM [%] |
| --- | --- |
| CC(C)(C)n1cc(C(=O)N2CCN(Cc3ccco3)CC2)cn1 | -7.36 |
| Cc1cc2n(n1)CC(CNCc1ccc(-n3cccn3)cc1)CN2 (configuration not stated) | -2.95 |
| Cc1nc(C)n(CC2CCCCN2Cc2nnc(C3CC3)o2)n1 (configuration not stated) | -10.7 |
| CC(C)c1nn(C)c(N(C)C)c1CNCC(O)c1ccccc1F (configuration not stated) | -5.87 |
| CN(Cc1ccsc1)C(=O)c1cccc(F)c1 | -2.45 |
| CC(C)CN1CCN(C(=O)Nc2cc(C(F)(F)F)c[nH]c2=O)CC1 | -3.43 |
| CCOCC(O)CN1CCN(C(=O)c2cccnc2OC)CC1 (configuration not stated) | -4.71 |
| CC(C)=CCN(C)C1CCCN(Cc2noc(C)n2)C1 (configuration not stated) | -19.6 |
| CC(NCc1c(C(C)C)nn(C)c1N1CCOCC1)C(N)=O (configuration not stated) | -5.23 |
| O=C(Nc1ccccc1OC(F)F)C1=NN(c2ccccc2)C(=O)CN1 | -3.58 |
| CCc1n[nH]c(C2CN(C(=O)c3cc4c(s3)CCCC4)CCO2)n1 (configuration not stated) | -10.1 |
| CC(C)c1n[nH]c(C2CN(C(=O)CCn3ccccc3=O)CCO2)n1 (configuration not stated) | 4.48 |
| Cc1cnc(CN(C)CC2CCCN2c2cccnn2)cn1 (configuration not stated) | -0.241 |
| c1cnn(CCNCc2csc(-c3ccsc3)n2)c1 | 1.97 |
| CC(C)CN1CCC2(CC1)CN(C(=O)C(C)C)C2 | -2.16 |
| COCCN1CC[C@@H](O)[C@@H]1Cc1ccccc1 | 3.67 |
| Cc1ccc(CN2CCC3(CC2)CCN(C(=O)c2cccn2C)C3)cc1 | -2.6 |
| Cc1ccoc1C1=NNC(=CN2CCn3c(nnc3C3CC3)C2)O1 | 7.65 |
| Cn1cnnc1SCC(=O)N1C[C@@H]2CC[C@H]1CN(Cc1cccnc1)C2 | -2.82 |
| O=C(c1ccccn1)N1C[C@H]2CC[C@@H](C1)N(C(=O)CCC(F)(F)F)C2 | 4.37 |
